Test results: ChEMBL document CHEMBL2331476, “A novel semisynthetic flavonoid 7-O-galloyltaxifolin upregulates heme oxygenase-1 in RAW264.7 cells via MAPK/Nrf2 pathway” (J Med Chem, 2013)
Calls of active or inactive are those of the source. No cut-off for these calls is given here.

Columns and labels:
RAW264.7 [1] = experiment: Stability in mouse RAW264.7 cells assessed as gallic acid level at 50 uM after 6 hrs by HPLC/MS analysis; assay type: ADME, cell-based; settings: raw264.7, 6 h
[2] = target: T1, Nuclear factor erythroid 2-related factor 2 (Mus musculus) (UniProt Q60795); experiment: Activation of Nrf2 in mouse RAW264.7 cells assessed as nuclear accumulation at 50 uM after 1 hr by Western blotting analysis; assay type: cell-based
T1 sequence (whole entry): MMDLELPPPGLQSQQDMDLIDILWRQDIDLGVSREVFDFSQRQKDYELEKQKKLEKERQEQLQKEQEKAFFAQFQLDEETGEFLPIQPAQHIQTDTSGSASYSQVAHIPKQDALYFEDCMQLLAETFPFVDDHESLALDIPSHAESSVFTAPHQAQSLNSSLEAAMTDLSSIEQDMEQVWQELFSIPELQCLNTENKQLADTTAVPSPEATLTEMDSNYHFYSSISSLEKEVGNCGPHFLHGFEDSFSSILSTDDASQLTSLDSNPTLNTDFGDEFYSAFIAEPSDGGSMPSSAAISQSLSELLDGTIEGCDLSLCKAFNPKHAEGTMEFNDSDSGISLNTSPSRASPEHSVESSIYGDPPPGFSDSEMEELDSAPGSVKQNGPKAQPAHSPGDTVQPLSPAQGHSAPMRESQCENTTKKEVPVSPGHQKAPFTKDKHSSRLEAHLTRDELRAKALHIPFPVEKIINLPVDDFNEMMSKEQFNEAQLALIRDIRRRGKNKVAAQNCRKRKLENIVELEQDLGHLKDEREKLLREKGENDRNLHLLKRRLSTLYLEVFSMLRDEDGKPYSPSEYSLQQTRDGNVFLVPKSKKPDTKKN
How it was run: (§1)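 Serum-starved RAW264.7 cells treated 30 min to 3 h (10-50 μM for 3 h, or 50 μM time course); 0.1% DMSO control, 50 μM quercetin positive control. Cytosolic fraction from hypotonic HEPES pH 7.9 buffer with 0.1% NP-40; nuclear fraction by 420 mM NaCl extraction. 30 μg/lane blotted for Nrf2 and actin; Nrf2/actin densitometry, mean of three experiments.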

[3] = Drug metabolism in culture medium assessed as 7-O-galloylquercetin level; assay type: physicochemical
How it was run: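 Compound incubated in culture medium without cells. Medium aliquots diluted 1:1 in methanol with 5% acetic acid, centrifuged, and analysed by phenyl-column UPLC with negative-mode ESI-QqTOF MS.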

[4] = target: T1, Nuclear factor erythroid 2-related factor 2 (Mus musculus); experiment: Activation of Nrf2 in mouse RAW264.7 cells assessed as nuclear accumulation at 25 uM after 3 hrs by Western blotting analysis; assay type: cell-based; how it was run: as §1
[5] = target: T1, Nuclear factor erythroid 2-related factor 2 (Mus musculus); experiment: Activation of Nrf2 in mouse RAW264.7 cells assessed as upregulation of HO1 protein expression at 50 uM after 3 hrs by Western blotting analysis; assay type: cell-based
How it was run: (§2)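 HO-1 protein in whole-cell lysates (20 μg/lane) of serum-starved RAW264.7 cells after 6 h at 10-50 μM or 50 μM for 1-6 h in serum-free medium, 0.1% DMSO control. Chemiluminescent Western blot; HO-1 densitometry normalized to actin, mean of three experiments.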

[6] = target: T1, Nuclear factor erythroid 2-related factor 2 (Mus musculus); experiment: Activation of Nrf2 in mouse RAW264.7 cells assessed as reduction of KEAP1 protein level at 50 uM after 3 hrs by Western blotting analysis; assay type: cell-based
How it was run: (§3)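 Whole-cell lysates (20 μg/lane) from serum-starved RAW264.7 cells given 10-50 μM for 6 h or 50 μM for 1-6 h in serum-free medium, 0.1% DMSO vehicle. Keap1 and actin detected by chemiluminescent Western blot; Keap1 band intensity normalized to actin, mean of three experiments.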

[7] = target: T1, Nuclear factor erythroid 2-related factor 2 (Mus musculus); experiment: Activation of Nrf2 in mouse RAW264.7 cells assessed as cytosolic accumulation at 50 uM after 2 hrs by Western blotting analysis; assay type: cell-based; how it was run: as §1
RAW264.7 [8] = experiment: Drug uptake in mouse RAW264.7 cells measured per 10^6 cells at 50 uM after 3 hrs; assay type: ADME, cell-based; settings: raw264.7, 3 h
How it was run: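 Cells given 50 μM for up to 6 h, then scraped, washed twice in PBS and sonicated in methanol with 5% acetic acid. Supernatant analysed by UPLC on a phenyl column (water/1% acetic acid/methanol to methanol gradient, 35 °C) with negative ESI-QqTOF MS. Contents expressed as nmol per 10⁶ cells.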

RAW264.7 [9] = experiment: Induction of ROS generation in mouse RAW264.7 cells at 50 uM after 2 hrs by flow cytometric analysis; assay type: functional
How it was run: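 Serum-starved RAW264.7 cells treated 2 h at 10-50 μM; 100 μM TBHP for 30 min as positive control. Medium replaced, cells loaded with 10 μM carboxy-H₂DCFDA for 15 min at 37 °C. Flow cytometry (488 nm excitation, 525 nm emission, 10,000 events) gave percentage of cells with raised ROS; mean ± SD of three experiments.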

[10] = target: T1, Nuclear factor erythroid 2-related factor 2 (Mus musculus); experiment: Activation of Nrf2 in mouse RAW264.7 cells assessed as induction of Hmox1 mRNA expression at 50 uM after 6 hrs by real-time PCR analysis in presence of PD98059; assay type: cell-based
How it was run: (§4)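 Pretreatment 30 min with 0.1% DMSO, 15 μM PD98059, 15 μM SB203580 or 30 μM SP600125, then 50 μM agent for 6 h in serum-free medium. Hmox1 mRNA by TaqMan qPCR normalized to Gapdh, given as percent of agent-induced expression; mean ± SD of three experiments.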

[11] = target: T1, Nuclear factor erythroid 2-related factor 2 (Mus musculus); experiment: Activation of Nrf2 in mouse RAW264.7 cells assessed as upregulation of Hmox1 gene expression at 25 uM after 6 hrs by real-time PCR analysis relative to GAPDH mRNA expression; assay type: cell-based
How it was run: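 RAW264.7 cells treated 6 h in serum-free medium, 0.1% DMSO control. Total RNA (2 μg) reverse transcribed; TaqMan qPCR for Hmox1 and Gapdh, 40 cycles. Relative expression by 2^−ΔΔCT, normalized to Gapdh; mean ± SD of three experiments.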

[12] = target: T1, Nuclear factor erythroid 2-related factor 2 (Mus musculus); experiment: Activation of Nrf2 in mouse RAW264.7 cells assessed as induction of Hmox1 mRNA expression at 50 uM after 6 hrs by real-time PCR analysis in presence of SB203580; assay type: cell-based; how it was run: as §4
[13] = target: Mitogen-activated protein kinase 3 (Mus musculus) (UniProt Q63844); experiment: Activation of ERK1 in mouse RAW264.7 cells assessed as phosphorylation at Thr202/Tyr204 at 50 uM after 30 mins by Western blotting analysis; assay type: cell-based
How it was run: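 RAW264.7 cells (passage 5-25) seeded at 1 × 10⁵ cells/cm², serum-starved overnight, then exposed in serum-free medium for 30 min to 3 h; 0.1% DMSO vehicle; 75 ng/mL EGF for 30 min as positive control. Whole-cell lysates (20 μg/lane) on 10% SDS-PAGE, blotted for phospho-ERK1 (Thr202/Tyr204), phospho-ERK2 (Thr185/Tyr187) and total ERK1/2, chemiluminescent detection.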

[14] = target: T1, Nuclear factor erythroid 2-related factor 2 (Mus musculus); experiment: Activation of Nrf2 in mouse RAW264.7 cells assessed as reduction of KEAP1 protein level at 50 uM after 1 to 6 hr by Western blotting analysis; assay type: cell-based; settings: TDE = time-dependent effect; how it was run: as §3
[15] = target: T1, Nuclear factor erythroid 2-related factor 2 (Mus musculus); experiment: Activation of Nrf2 in mouse RAW264.7 cells assessed as upregulation of HO1 protein expression at 50 uM after 6 hrs by Western blotting analysis; assay type: cell-based; how it was run: as §2

Chain of Mitogen-activated protein kinase 3 (Mus musculus) (Q63844 whole entry): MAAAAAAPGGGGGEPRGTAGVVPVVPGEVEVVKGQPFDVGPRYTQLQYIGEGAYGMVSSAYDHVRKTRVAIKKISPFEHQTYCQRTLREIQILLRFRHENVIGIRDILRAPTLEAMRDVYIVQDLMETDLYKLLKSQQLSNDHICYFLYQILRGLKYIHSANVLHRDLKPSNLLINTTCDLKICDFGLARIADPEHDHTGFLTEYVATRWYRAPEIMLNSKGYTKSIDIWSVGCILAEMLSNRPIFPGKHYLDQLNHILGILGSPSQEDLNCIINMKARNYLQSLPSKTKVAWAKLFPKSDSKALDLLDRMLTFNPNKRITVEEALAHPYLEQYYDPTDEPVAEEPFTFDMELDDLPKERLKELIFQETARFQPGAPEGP

- Stability (RAW264.7 [1]): Stable
- Activity [2]: Active
- Drug metabolism [3]: Not Active
- Activity [4]: Active
- fold change (FC) [5]: 1.3
- Activity [6]: Active
- Activity [7]: Active
- Drug uptake (RAW264.7 [8]): 1.03 nmol
- Activity [10]: inactive
- fold change (FC) [11]: 4.8
- Activity [12]: inactive
- Activity [13]: Active
- Activity [14]: tde
- fold change (FC) [15]: 2.3
SMILES: O=C(Oc1cc(O)c2c(c1)O[C@H](c1ccc(O)c(O)c1)[C@@H](O)C2=O)c1cc(O)c(O)c(O)c1
- Activity (RAW264.7 [9]): 29%
